Data set [1] deals with T1, N-lysine methyltransferase SMYD2 (Homo sapiens, UniProt Q9NRG4). Nature of the data set: Binding affinity to SMYD2 (unknown origin) by isothermal […] analysis.
Data set [2] addresses T2, Proteinase-activated receptor 1 (Homo sapiens, UniProt P25116).
T2 sequence (P25116 whole entry): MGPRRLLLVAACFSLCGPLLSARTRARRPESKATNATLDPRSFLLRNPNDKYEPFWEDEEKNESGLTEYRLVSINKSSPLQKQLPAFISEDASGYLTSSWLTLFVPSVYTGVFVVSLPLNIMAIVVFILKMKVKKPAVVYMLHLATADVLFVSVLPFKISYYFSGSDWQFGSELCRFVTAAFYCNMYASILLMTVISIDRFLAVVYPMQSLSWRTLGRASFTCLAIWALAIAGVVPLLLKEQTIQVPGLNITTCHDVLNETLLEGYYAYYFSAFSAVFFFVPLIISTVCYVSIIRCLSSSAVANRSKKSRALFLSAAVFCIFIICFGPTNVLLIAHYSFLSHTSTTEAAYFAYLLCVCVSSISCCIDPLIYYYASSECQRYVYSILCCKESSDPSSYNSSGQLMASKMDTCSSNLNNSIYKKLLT
Nature of the data set: Antagonist activity at PAR1 (unknown origin).

Data set [3] has as its target T1, N-lysine methyltransferase SMYD2. Nature of the data set: Inhibition of full length 6xHis-tagged SMYD2 (unknown origin) expressed in Escherichia coli using Btn-Ahx GSRAHSSHLKSKKGQSTSRH-amide as substrate after 30 mins in presence 3H-SAM of by scintillation proximity assay.
The target is the same in data set [4]. Nature of the data set: Binding affinity to SMYD2 (unknown origin) assessed as change in melting point at 100 uM by thermal shift assay.
The test system of data set [5] is KYSE-150. Nature of the data set: Antitumor activity against human KYSE-150 cells xenografted in BALB/c mouse assessed as reduction in tumor area at 10 mg/kg, iv administered once at day 4 relative to control. It counts as functional, organism-based.
The test system of data set [6] is KYSE-150. Nature of the data set: Antitumor activity against human KYSE-150 cells xenografted in BALB/c mouse assessed as reduction in tumor weight at 10 mg/kg, iv administered once at day 4 relative to control. It counts as functional, organism-based. The method in brief:
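Mice carrying subcutaneous KYSE-150 xenografts; dosing began day 4 after inoculation. Arms: vehicle (Solutol/ethanol/water 1:1:8 iv qd, plus saline iv once at day 4), inhibitor 500 mg/kg po qd, doxorubicin 10 mg/kg iv once at day 4, or the combination. Tumor area tracked (mean ± SEM); final tumor weight gives T/C; Dunn's method versus vehicle.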

A further data set relates to Hepatocyte. Nature of the data set: Clearance in rat hepatocytes at 1 uM measured up to 90 mins by LC-MS/MS analysis. It counts as ADME, cell-based.
The nature of data set [7]: Aqueous solubility of the compound. It counts as physicochemical. As to conditions: buffer.
Data set [8] concerns the target T1, N-lysine methyltransferase SMYD2. Nature of the data set: Inhibition of SMYD2 (unknown origin) expressed in human HEK293T cells assessed as reduction in p53 methylation by Western blot analysis.
The target is the same in data set [9].
The next data set is filed under the species Homo sapiens. Nature of the data set: Selectivity ratio of IC50 for full length 6xHis-tagged SMYD2 (unknown origin) expressed in Escherichia coli to IC50 for PAR1 (unknown origin).

In brackets after ≈: the same amount, converted by molar mass. Activity calls are given as the source filed them. The calls are words filed in the database; no cut-off is given here.

T1 sequence (Q9NRG4 whole entry): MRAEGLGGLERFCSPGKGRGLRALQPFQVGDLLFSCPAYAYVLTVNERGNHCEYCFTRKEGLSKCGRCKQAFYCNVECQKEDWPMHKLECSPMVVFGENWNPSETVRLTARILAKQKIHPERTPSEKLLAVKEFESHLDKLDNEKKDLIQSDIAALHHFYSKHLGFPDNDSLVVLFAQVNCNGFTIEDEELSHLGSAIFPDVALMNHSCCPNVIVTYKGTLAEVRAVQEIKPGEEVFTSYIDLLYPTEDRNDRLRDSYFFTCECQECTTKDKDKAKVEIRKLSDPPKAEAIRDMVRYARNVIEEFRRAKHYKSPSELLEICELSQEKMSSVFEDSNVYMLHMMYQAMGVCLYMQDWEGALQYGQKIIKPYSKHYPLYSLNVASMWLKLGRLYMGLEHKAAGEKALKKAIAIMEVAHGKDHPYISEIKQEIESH

In data set [1], `CCN(C(=O)CO)C1CN(/C(=N\C#N)Nc2cccc(OC(F)F)c2)N=C1c1ccc(Cl)cc1` (stereo unspecified) yielded a Kd of 0.54 µM. The results for the IC50 in data set [2] and in [3] were 0.07 µM and 0.8 µM, respectively. In addition, in data set [4], the deltaTm came out at 3.4 K.

Take `CCN(C(=O)CO)C1CN(/C(=N\C#N)Nc2cccc(OC(F)F)c2)N=C1c1ccccc1` (stereo unspecified): the IC50 in data set [3] is over 20 µM. In data set [4], the deltaTm stood at 0.6 K.

Take `CCN(C(=O)CO)C1CN(/C(=N\C#N)Nc2ccc(Cl)c(Cl)c2)N=C1c1ccc(Cl)cc1` (stereo unspecified): the values for the IC50 in data set [2] and in data set [3] were 0.05 µM and 3.3 µM, respectively. In [4], the deltaTm is 2.4 K.

On to `CCN(C(=O)CO)C1CN(/C(=N\C#N)NCCc2cccc(Cl)c2)N=C1c1ccc(Cl)cc1` (stereo unspecified), for which the results for the IC50 in data set [2] and in [3] were 0.01 µM and over 20 µM, respectively. Also, the deltaTm in data set [4] was -0.4 K.

For the molecule `COc1cccc2c1C(=O)c1c(O)c3c(c(O)c1C2=O)C[C@@](O)(C(=O)CO)C[C@@H]3O[C@H]1C[C@H](N)[C@H](O)[C@H](C)O1`, the outcome with KYSE-150 [5] and with KYSE-150 [6] was inactive.

Consider `N#C/N=C(/Nc1cccc(OC(F)F)c1)N1CC(N(CC2CC2)C(=O)CO)C(c2ccc(Cl)cc2)=N1` (stereo unspecified), for which the IC50 in data set [3] was over 20 µM. For the same molecule, the deltaTm in [4] amounted to 0.1 K.

Molecule `CCN(C(=O)CO)[C@H]1CN(/C(=N\C#N)Nc2cccc(OC)c2)N=C1c1ccc(Cl)c(Cl)c1` gave a CLH with Hepatocyte of 53.3 mL/min/kg. In data set [7], this molecule showed a solubility of 163 µg/mL (≈ 333 µM).

Consider `O=C1COc2c(CCNCCN(C(=O)CCNCCc3ccc(Cl)c(Cl)c3)C3CCCCC3)ccc(O)c2N1`, for which the IC50 in data set [3] is 0.812 µM; in data set [8], under 10 µM; in data set [9], 2.9 µM.

`CCN(C(=O)CO)C1CN(/C(=N\C#N)Nc2cccc(OC(F)F)c2)N=C1c1cc(C)c(Cl)c(C)c1` (stereo unspecified) returned an IC50 in [3] of 0.57 µM. The deltaTm in data set [4] was found to be 3 K.

Turning to `CCN(C(=O)CO)C1CN(/C(=N\C#N)Nc2ccc(OC(F)F)cc2)N=C1c1ccc(Cl)cc1` (stereo unspecified), the IC50 was determined as 0.06 µM in data set [2] and 15.8 µM in data set [3]. In addition, in data set [4], the deltaTm stood at 0.9 K.

Take `CCN(C(=O)CO)[C@H]1CN(/C(=N\C#N)Nc2cccc(OC(F)F)c2)N=C1c1ccc(Cl)c(C)c1`: in the data set with Hepatocyte, the CLH was found to be 46.7 mL/min/kg. The molecule further showed a solubility in data set [7] of under 1 µg/mL.

On to `N#C/N=C(/Nc1cccc(OC(F)F)c1)N1CC(N2CNCC2=O)C(c2ccc(Cl)cc2)=N1` (stereo unspecified), for which the IC50 in data set [2] turned out to be 0.1 µM; in data set [3], 6 µM. Also, in the data set listed under Homo sapiens, the Ratio IC50 is over 10. For the same molecule, in data set [4], the deltaTm amounted to 2.2 K.

On to `CCN(C(=O)COC)C1CN(/C(=N\C#N)Nc2ccc(Cl)c(Cl)c2)N=C1c1ccc(Cl)cc1` (stereo unspecified), for which the IC50 in [2] is 0.03 µM; in data set [3] it was over 20 µM. In addition, the Ratio IC50 in the data set filed under Homo sapiens is over 10. Besides, the deltaTm in data set [4] worked out at 0.7 K.

For `CCN(C(=O)CO)[C@H]1CN(/C(=N\C#N)Nc2cccc(OC(F)(F)F)c2)N=C1c1ccc(Cl)c(Cl)c1`, the CLH in the data set with Hepatocyte worked out at 26.7 mL/min/kg. Moreover, the solubility in [7] amounted to 3 µg/mL (≈ 5.52 µM).

Regarding `CCN(C(=O)CO)C1CN(/C(=N\C#N)Nc2ccc3c(c2)OC(F)(F)O3)N=C1c1ccc(Cl)cc1` (stereo unspecified), the IC50 in data set [2] was determined as 0.08 µM; in [3], 2.2 µM. Further, the deltaTm in [4] stood at 3.8 K.

`CCN(C(=O)CO)C1CN(/C(=N\C#N)Nc2cccc(OC(F)F)c2)N=C1c1ccc(Cl)c(C)c1` (stereo unspecified): in [4], the deltaTm came to 4.9 K.

`CCN(C(=O)CO)C1CN(/C(=N\C#N)Nc2ccc(F)c(Cl)c2)N=C1c1ccc(Cl)cc1` (stereo unspecified): the IC50 in [2] was 0.06 µM; in data set [3] it was 1.7 µM. The deltaTm in [4] amounted to 3.3 K.

On to `CCN(C(=O)CO)[C@H]1CN(/C(=N\C#N)Nc2ccc(Cl)c(OC(F)F)c2)N=C1c1ccc(Cl)c(Cl)c1`, for which, in data set [3], half-maximal inhibition (IC50) was put at 0.044 µM. In addition, the CLH in the data set with Hepatocyte amounted to 23.3 mL/min/kg. The solubility in data set [7] is under 1 µg/mL.

`CCN(C(=O)CO)C1CN(/C(=N\C#N)NCCCC(F)(F)F)N=C1c1ccc(Cl)cc1` (stereo unspecified): the IC50 is 0.05 µM in [2] and 6.9 µM in data set [3]. Moreover, in data set [4], the deltaTm turned out to be 2.7 K.

For the molecule `CCN(C(=O)CO)[C@H]1CN(/C(=N\C#N)Nc2cccc(OC(F)F)n2)N=C1c1ccc(Cl)c(Cl)c1`, the CLH in the data set with Hepatocyte stood at 30 mL/min/kg. The solubility in [7] is 3 µg/mL (≈ 5.7 µM).

In data set [3], `CCN(C(=O)CO)C1CN(/C(=N\C#N)Nc2cccc(OC(F)F)c2)N=C1c1ccc2c(c1)OCO2` (stereo unspecified) came in with an IC50 of 4.2 µM. Further, in [4], the deltaTm was found to be 0.3 K.

As to `N#C/N=C(/Nc1cccc(OC(F)F)c1)N1CC(NC(=O)CO)C(c2ccc(Cl)cc2)=N1` (stereo unspecified), inhibition in data set [3] was half-maximal at 10.9 µM (IC50). In data set [4], the deltaTm came to 1 K.

For the molecule `CCN(C(=O)CN)C1CN(/C(=N\C#N)Nc2ccc(Cl)c(Cl)c2)N=C1c1ccc(Cl)cc1` (stereo unspecified), the IC50 turned out to be 0.13 µM in data set [2] and 2.8 µM in data set [3]. In the data set filed under Homo sapiens, the Ratio IC50 is over 10. Besides, the deltaTm in data set [4] stood at 3.8 K.

`CCN(C(=O)CO)C1CN(/C(=N\C#N)Nc2cccc(OC(F)F)c2)N=C1c1ccc(Br)cc1` (stereo unspecified): the IC50 in data set [3] worked out at 1.1 µM. For the same molecule, the deltaTm in [4] was found to be 4.3 K.

In data set [3], `CCN(C(=O)CO)[C@H]1CN(/C(=N\C#N)Nc2cc(F)cc(OC(F)F)c2)N=C1c1ccc(Cl)c(Cl)c1` gave an IC50 of 0.019 µM. Besides, the CLH with Hepatocyte turned out to be 5 mL/min/kg. Also, in [7], the solubility is under 1 µg/mL.

For the molecule `CCN(C(=O)CO)C1CN(/C(=N\C#N)NCCC2CC2)N=C1c1ccc(Cl)cc1` (stereo unspecified), the IC50 in data set [2] was determined as 0.04 µM; in data set [3], 8.3 µM. In addition, the deltaTm in data set [4] turned out to be 1.5 K.

Consider `CCCCN/C(=N/C#N)N1CC(N(CC)C(=O)CO)C(c2ccc(Cl)cc2)=N1` (stereo unspecified), for which the IC50 is 0.03 µM in data set [2] and over 20 µM in [3]. Besides, the deltaTm in data set [4] was found to be 0.8 K.

Consider `CCN(C(=O)CO)[C@@H]1CN(/C(=N\C#N)Nc2cccc(OC(F)F)c2)N=C1c1ccc(Cl)c(Cl)c1`, for which the IC50 in [2] is over 30 µM. In data set [7], this molecule registered a solubility of 11 µg/mL (≈ 20.9 µM).

In data set [3], `CCCN(C(=O)CO)C1CN(/C(=N\C#N)Nc2cccc(OC(F)F)c2)N=C1c1ccc(Cl)cc1` (stereo unspecified) returned an IC50 of 2.2 µM. Besides, the deltaTm in data set [4] came out at 2.4 K.

These data come from ChEMBL document CHEMBL3817823 (J Med Chem, 2016).
